This is an account of results in ChEMBL document CHEMBL5260824, “9-Deazapurines as Broad-Spectrum Inhibitors of the ABC Transport Proteins P-Glycoprotein, Multidrug Resistance-Associated Protein 1, and Breast Cancer Resistance Protein” (J Med Chem, 2017).

Data set [1] deals with H69AR. Briefly: Sensitization of human NCI-H69AR cells expressing MRP1 assessed as maximal sensitivity at 10 uM relative to control. Format: functional. An outline of the steps:
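Resistant lines were exposed to daunorubicin (A2780/ADR, H69AR) or SN-38 (MDCK II BCRP) over 10 nM–10 µM final, with or without modulator, for 72 h. Viability was read by MTT. Potentiation factor is GI50 without modulator over GI50 with modulator. Maximal sensitization is pf at 10 µM divided by the native resistance factor, in percent.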

The nature of data set [2]: Potentiation factor, ratio of GI50 for daunorubicin resistant human A2780 ADR cells expressing P-gp cells to GI50 for reversal of daunorubicin resistance in human A2780 ADR cells assessed as daunorubicin GI50 at 10 uM (reference value: 1 uM). Format: functional. An outline of the steps:
(§1)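 Reversal assay: resistant lines (A2780/ADR, H69AR, MDCK II BCRP) and parental lines seeded as for MTT assay with modulator solutions of 1, 10 and 100 µM added (final 0.1, 1, 10 µM) and daunorubicin (P-gp, MRP1) or SN-38 (BCRP) at final 10 nM–10 µM. 72 h, MTT read-out; GI50 by variable-slope fit. Resistance factor = resistant/sensitive GI50; potentiation factor = GI50 without/with modulator.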

In data set [3] the test system is H69AR. Briefly: Reversal of Daunorubicin resistance in human NCI-H69AR cells assessed as Daunorubicin GI50 at 1 uM measured for 72 hrs by MTT assay. Format: functional. Put shortly: as §1
On the technique in general: Tetrazolium dyes change colour on reduction, which living cells bring about.

The nature of data set [4]: Antiproliferative activity against human A2780 ADR cells assessed as reduction in cell viability measured for 72 hrs bt MTT assay. Format: functional.
A short description of data set [5]: Potentiation factor, ratio of GI50 for SN-38 resistant dog MDCK-II-BCRP cells expressing BCRP cells to GI50 for reversal of SN-38 resistance in dog MDCK-II-BCRP cells assessed as SN-38 GI50 at 1 uM (reference value: 1 uM). The format is functional, Canis lupus familiaris. An outline of the steps: as §1
Data set [6] addresses MRP1 (Homo sapiens, UniProt P33527). Put plainly: Inhibition of MRP1 in human NCI-H69AR cells at 10 uM incubated for 180 mins in presence of daunorubicin by flow cytometry analysis relative to control. The format is cell-based. The following applies: probe daunorubicin. Put shortly: (§2)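 H69AR cells (doxorubicin-selected small cell lung cancer, RPMI-1640/20% FBS), about 60,000 per well, preincubated 15 min with compound (100 nM–100 µM added solutions, in unsupplemented medium), then daunorubicin (30 µM solution added); steady state after 180 min, 37 °C, 5% CO2. Cells resuspended; flow cytometry, 488 nm excitation, FL3 (≥670 nm). Reference inhibitor 75 at 10 µM = 100%; Imax relative to it.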

For data set [7], the system named is H69AR. Put plainly: Reversal of Daunorubicin resistance in human NCI-H69AR cells assessed as Daunorubicin GI50 at 0.1 uM measured for 72 hrs by MTT assay. The format is functional. Put shortly:
as §1

Data set [8] concerns the target Multidrug resistance-associated protein 1 (Homo sapiens, UniProt P33527). Put plainly: Inhibition of MRP1 in human NCI-H69AR cells incubated for 180 mins in presence of daunorubicin by flow cytometry analysis. The format is cell-based. Put shortly:
as §2
For orientation: Flow cytometry measures light scatter and fluorescence of single cells or particles in a stream.

Data set [9] in a line: Reversal of Daunorubicin resistance in human A2780 ADR cells assessed as Daunorubicin GI50 at 10 uM measured for 72 hrs by MTT assay. The format is functional. An outline of the steps: as §1
A further data set has as its system P-gp (ABCB1). Put plainly: Therapeutic index, ratio of GI50 for antiproliferative activity against human A2780 ADR cells to IC50 for inhibition of P-gp (unknown origin). Format: toxicity, cell-based. An outline of the steps:
(§3)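 Ratio of MTT-assay GI50 to transport-inhibition IC50, both in the resistant line. GI50 comes from 72 h exposure at 37 °C to dilutions up to 1000 µM, with medium as 100% and 10% DMSO as 0% viability. IC50 comes from calcein AM (A2780/ADR), daunorubicin (H69AR) or pheophorbide A (MDCK II BCRP) accumulation.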

Data set [10] has as its system H69AR. Briefly: Reversal of Daunorubicin resistance in human NCI-H69AR cells assessed as Daunorubicin GI50 at 10 uM measured for 72 hrs by MTT assay. Format: functional. An outline of the steps: as §1
Data set [11] is described as follows: Reversal of Daunorubicin resistance in human A2780 ADR cells assessed as Daunorubicin GI50 at 1 uM measured for 72 hrs by MTT assay. Format: functional. An outline of the steps: as §1
The nature of data set [12]: Potentiation factor, ratio of GI50 for daunorubicin resistant human A2780 ADR cells expressing P-gp cells to GI50 for reversal of daunorubicin resistance in human A2780 ADR cells assessed as daunorubicin GI50 at 0.1 uM (reference value: 1 uM). Format: functional. Put shortly:
as §1

The test system of data set [13] is H69AR. Briefly: Potentiation factor, ratio of GI50 for daunorubicin resistant human NCI-H69AR cells expressing MRP1 cells to GI50 for reversal of daunorubicin resistance in human NCI-H69AR cells assessed as daunorubicin GI50 at 1 uM (reference value: 1 uM). The format is functional. Put shortly:
as §1

Data set [14] in a line: Reversal of drug resistance in human A2780 ADR cells expressing P-gp. The format is functional, cell-based. An outline of the steps:
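Cells seeded per well (A2780/ADR 8,000; H69AR 20,000; MDCK II BCRP 3,000) with test compound at 1, 10 or 100 µM solutions added before cells. Daunorubicin (P-gp, MRP1) or SN-38 (BCRP) added to final 10 nM–10 µM. 72 h at 37 °C, then MTT viability read at 570 nm. GI50 from variable-slope nonlinear fits, compared with parental lines; three independent experiments in duplicate.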

A short description of data set [15]: Reversal of SN-38 resistance in dog MDCK-II-BCRP cells assessed as SN-38 GI50 at 10 uM measured for 72 hrs by MTT assay. The format is functional. The following applies: Canis lupus familiaris. Put shortly:
as §1

Data set [16] is described as follows: Potentiation factor, ratio of GI50 for daunorubicin resistant human A2780 ADR cells expressing P-gp cells to GI50 for reversal of daunorubicin resistance in human A2780 ADR cells assessed as daunorubicin GI50 at 1 uM by MTT assay (reference value: 1 uM). Format: functional. An outline of the steps: as §1
Data set [17] can be described thus: Sensitization of dog MDCK-II-BCRP cells expressing BCRP assessed as maximal sensitivity at 10 uM relative to control.
Data set [18] has as its system MRP1. Put plainly: Therapeutic index, ratio of GI50 for antiproliferative activity against human NCI-H69AR cells to IC50 for inhibition of MRP1 in human NCI-H69AR cells. Format: toxicity, cell-based. An outline of the steps:
as §3

Data set [19] concerns H69AR. Briefly: Antiproliferative activity against human NCI-H69AR cells assessed as reduction in cell viability measured for 72 hrs bt MTT assay. The format is functional.
The nature of data set [20]: Reversal of SN-38 resistance in dog MDCK-II-BCRP cells assessed as SN-38 GI50 at 1 uM measured for 72 hrs by MTT assay. The format is functional. The following applies: Canis lupus familiaris. Put shortly:
as §1

Data set [21] deals with H69AR. Briefly: Potentiation factor, ratio of GI50 for daunorubicin resistant human NCI-H69AR cells expressing MRP1 cells to GI50 for reversal of daunorubicin resistance in human NCI-H69AR cells assessed as daunorubicin GI50 at 0.1 uM (reference value: 1 uM). Format: functional. Put shortly: as §1
Another data set deals with NCI-H69. Put plainly: Antiproliferative activity against human NCI-H69 cells assessed as reduction in cell viability measured for 72 hrs bt MTT assay. Format: functional.

Chain of MRP1 (Homo sapiens, UniProt P33527) (P33527 whole entry): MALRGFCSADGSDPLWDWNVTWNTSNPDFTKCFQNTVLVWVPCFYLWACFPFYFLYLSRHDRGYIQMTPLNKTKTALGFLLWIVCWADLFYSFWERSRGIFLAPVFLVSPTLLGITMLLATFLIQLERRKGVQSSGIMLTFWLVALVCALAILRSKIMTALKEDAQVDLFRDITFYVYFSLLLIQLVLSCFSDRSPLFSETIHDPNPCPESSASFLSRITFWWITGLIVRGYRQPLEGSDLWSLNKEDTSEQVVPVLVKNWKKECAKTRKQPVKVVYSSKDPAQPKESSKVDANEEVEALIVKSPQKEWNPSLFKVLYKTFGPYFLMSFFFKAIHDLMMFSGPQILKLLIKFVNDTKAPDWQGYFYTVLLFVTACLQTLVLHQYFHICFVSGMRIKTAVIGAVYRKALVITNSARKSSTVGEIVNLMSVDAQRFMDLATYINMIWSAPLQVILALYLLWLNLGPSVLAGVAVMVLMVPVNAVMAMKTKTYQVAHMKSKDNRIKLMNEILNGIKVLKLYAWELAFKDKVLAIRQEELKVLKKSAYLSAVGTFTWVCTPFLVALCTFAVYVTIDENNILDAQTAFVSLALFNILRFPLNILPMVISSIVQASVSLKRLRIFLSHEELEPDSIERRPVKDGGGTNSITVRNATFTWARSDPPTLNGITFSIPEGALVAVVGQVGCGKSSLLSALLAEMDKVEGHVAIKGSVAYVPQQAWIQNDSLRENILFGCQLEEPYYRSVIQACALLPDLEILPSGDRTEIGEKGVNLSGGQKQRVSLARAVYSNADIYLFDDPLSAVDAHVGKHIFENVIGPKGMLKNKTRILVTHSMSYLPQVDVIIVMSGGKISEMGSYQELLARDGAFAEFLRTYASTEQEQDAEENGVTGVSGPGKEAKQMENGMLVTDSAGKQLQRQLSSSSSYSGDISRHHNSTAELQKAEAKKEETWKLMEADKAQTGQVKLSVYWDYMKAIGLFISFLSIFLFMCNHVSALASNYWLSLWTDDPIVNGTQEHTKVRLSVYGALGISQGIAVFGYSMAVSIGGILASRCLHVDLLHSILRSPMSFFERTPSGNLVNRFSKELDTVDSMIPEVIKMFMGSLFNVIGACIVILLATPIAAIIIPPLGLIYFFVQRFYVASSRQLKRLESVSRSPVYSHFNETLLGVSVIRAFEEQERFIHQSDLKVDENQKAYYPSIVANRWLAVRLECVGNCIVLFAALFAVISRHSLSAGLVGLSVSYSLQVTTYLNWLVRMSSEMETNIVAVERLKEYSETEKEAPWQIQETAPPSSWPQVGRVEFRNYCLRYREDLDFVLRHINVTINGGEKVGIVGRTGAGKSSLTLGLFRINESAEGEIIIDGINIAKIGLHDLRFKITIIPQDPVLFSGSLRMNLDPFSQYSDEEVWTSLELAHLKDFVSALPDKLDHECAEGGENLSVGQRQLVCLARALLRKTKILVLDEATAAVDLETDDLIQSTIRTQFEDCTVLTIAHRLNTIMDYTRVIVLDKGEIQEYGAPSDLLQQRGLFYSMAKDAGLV
Chain of Multidrug resistance-associated protein 1 (P33527 whole entry): as above

By GI50 is commonly meant the concentration giving 50% growth inhibition. As a reminder, the inhibition is the percentage by which the read-out fell short of the control. As usually defined, the IC50 is the point on the concentration scale where inhibition reaches its midpoint. As a reminder, the EC50 is the concentration giving half of the maximal effect. Regarding `N#Cc1cn(CCCc2ccccc2)c2c(N3CCN(CCc4c[nH]c5ccccc45)CC3)ncnc12`, the Activity is recorded as 81% with H69AR [1] and 140% in data set [17]. The RatioGI50 is recorded as 13 in data set [2] and 9.8 in [16]. Further, the concentration for 50% growth inhibition (GI50) worked out at 1170 nM in the data set with H69AR [3]; 13700 nM in [4]; 2100 nM in the data set with H69AR [7]; 44 nM in data set [9]; 445 nM in the data set with H69AR [10]; 58 nM in [11]. For the same compound, the GI50 in data set [15] turned out to be 61 nM; in the data set on H69AR [19] it was 152000 nM; in [20] it was 211 nM; with NCI-H69, 55400 nM. Further, the PF was 8.1 in [5], 2 in data set [12], 3.3 in the data set on H69AR [13] and 1.8 with H69AR [21]. For the same compound, on MRP1 [6], the inhibition at 3 h, 10 µM is over 25%. Further, in data set [8], the IC50 worked out at 501 nM. In addition, the values for the selectivity ratio in the data set on P-gp (ABCB1) and with MRP1 [18] were 9.4 and 303, respectively. For the same compound, the EC50 in data set [14] was 563 nM.
